A selection: hits, their analogues and other compounds. The true share with any hit is near 2.8%.
CAL PDZ FP-1 = inhibitors of human CAL PDZ peptide binding. Q9HD26. purified CAL PDZ, TMR-peptide fluorescence polarization, 1 h. inhibition, % at 24.9 µM. 0.92% of 300,000 active;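 active = mean inhibition of at least 30% with at least half of replicates also reaching 30%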;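 note: 0% = DMSO neutral control and 100% = excess unlabeled competitor peptide PRC23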
CAL PDZ FP-2 = inhibitors of human CAL PDZ peptide binding | inhibition, % at 20 µM | purified CAL PDZ, TMR-peptide fluorescence polarization, 1 h | Q9HD26 | AID 504414 | 0.02% of 330,000 active;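 active = highest replicate inhibition of at least 40%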;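 note: plate controls were DMSO neutral control wells for no effect and unlabeled competitor peptide control wells for full effect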
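Read-out basis: mP drop reported as inhibition | Assay system: Tagged CAL PDZ protein CerCALP, purified | Benchmarks: Unlabelled peptide for full inhibition, DMSO wells as neutral | Schedule: 1 h incubation at room temperature before polarization reading | Buffer or medium: Sodium phosphate/NaCl buffer pH 7.4 with TCEP, IgG, Thesit | Doses: Single point, 20 µM | Measured by: Fluorescence polarization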
SR-BI uptake up = enhances SR-BI lipid uptake from DiI-HDL | 0.096% of 320,000 active | CHO ldlA[mSR-BI] cells, DiI-HDL uptake fluorescence, 3 h; 100 = double the neutral-control signal | activation, % at 12.5 µM | AID 504775;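 active = mean replicate activation of at least 60% and every replicate at or above 60%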;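 note: 0% = median plate neutral-control signal and 100% = twice that signal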
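Test system: SR-BI-overexpressing, LDLR-lacking CHO cells; Also added: labelled HDL, 10 µg/mL; Measured by: bottom-read cell fluorescence after medium removal, ex 550/em 595 nm; Timing: 3 h uptake period with compound, 37 °C; Buffer or medium: F12, 0.5% BSA, 25 mM HEPES; Doses: single compound concentration, delivered by pin transfer.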
SR-BI DiI inh = blocks mouse SR-BI lipid uptake from DiI-HDL | Q61009 | ldlA[mSR-BI] CHO cells, DiI-HDL uptake fluorescence, 3 h | inhibition, % at 12.5 µM | 0.96% of 320,000 active;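 active = mean replicate inhibition of at least 70% and a set share of replicates each scoring 70 or more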;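 note: 0% = median of neutral control wells and 100% = median of positive control wells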
dFosB act-1 = enhances mouse delta FosB homodimer DNA binding. purified delta FosB, TAMRA-CDK5 oligo fluorescence polarization; percent of positive-control signal above neutral wells. activation, % at 25 µM. P13346. 0.99% of 340,000 active;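 active = mean activation above about 17%, with every replicate also reaching it, limit read from the data, passing the limit was not always enough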
Target sequence (P13346 whole entry, looked up): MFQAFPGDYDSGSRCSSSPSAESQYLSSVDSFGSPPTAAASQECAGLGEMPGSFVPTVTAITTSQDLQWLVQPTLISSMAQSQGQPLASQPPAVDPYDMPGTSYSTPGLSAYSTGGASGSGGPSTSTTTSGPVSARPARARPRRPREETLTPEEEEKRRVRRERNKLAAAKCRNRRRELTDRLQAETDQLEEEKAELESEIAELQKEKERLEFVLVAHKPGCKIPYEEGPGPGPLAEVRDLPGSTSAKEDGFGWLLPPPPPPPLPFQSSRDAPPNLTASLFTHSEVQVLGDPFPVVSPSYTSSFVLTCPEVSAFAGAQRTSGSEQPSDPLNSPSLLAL
dFosB act-2 = enhances mouse delta FosB homodimer binding to DNA; purified delta FosB, TAMRA-CDK5 oligo fluorescence polarization; normalised: neutral wells 0, positive control 100; 2,400 tested, under 10 active; activation, % at 24.9 µM; shares compounds with dFosB act-1;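 active = highest replicate activation at or above 34% and every replicate reaching that threshold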;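 note: higher polarization means more probe DNA bound by delta FosB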
Active calls of the source: *; ? = inconclusive; nt = no result shown.

SMILES | CAL PDZ FP-1 | CAL PDZ FP-2 | SR-BI uptake up | SR-BI DiI inh | dFosB act-1 | dFosB act-2
CCOC(=O)c1c(/N=C/C2C(=O)CCCC2=O)sc2c1CCCC2 | 3 | -1 | 10 | -10 | -12 | nt
Cc1cccc(-n2nnnc2SCC(=O)c2cc(C)n(Cc3ccco3)c2C)c1 | 0 | -1 | 0 | 0 | 21* | 1
Cc1csc(NC(C)c2nc3cc(C(F)(F)F)ccc3n2CCCO)n1 (stereo not drawn) | -1 | 1 | 7 | -7 | 1 | nt
O=C(Cn1cnc2c(oc3nc4c(cc32)CCCC4)c1=O)Nc1cccc(Cl)c1 | -3 | -3 | 6 | -6 | 20* | -1
C=CCCC(=O)Nc1nc(C)c(-c2csc(Nc3ccc(Cl)cc3Cl)n2)s1 | -1 | -1 | -70 | 70 | -6 | nt
Cc1ccc(NC2CCCN(C(=O)c3ccc4nccnc4c3)C2)cc1C (stereo not drawn) | -7 | -3 | 3 | -3 | 0 | nt
COc1cc(NC(=S)NCCc2ccc(S(N)(=O)=O)cc2)c(OC)cc1Cl | 1 | -1 | -46 | 46 | -7 | nt
COc1ccc(S(=O)(=O)N2CCOCC2)cc1NC(=O)c1cccc2c(=O)c(C)c(-c3ccccc3)oc12 | -6 | -6 | -5 | 5 | 45* | 5
Cc1ccc(NC(=O)NNC(=O)COc2ccc([N+](=O)[O-])cc2)cc1C | nt | -1 | 6 | -6 | 32* | -10
Cc1cc2cc(CN(Cc3cccs3)S(=O)(=O)c3ccc4c(c3)OCCO4)c(=O)[nH]c2cc1C | 0 | -2 | 26 | -26 | 14 | nt
COC(=O)c1cc(OC)c(OC)cc1NC(=O)c1ccccc1 | -1 | -1 | -59 | 59 | 2 | nt
Cc1cc(-c2nc3ncccc3o2)ccc1NC(=S)NC(=O)c1ccco1 | -6 | -2 | -5 | 5 | 25* | 0
COc1cc(C(=O)Nc2ccc(S(=O)(=O)Nc3nccc(C)n3)cc2)cc(OC)c1OC | -4 | 0 | 2 | -2 | -6 | nt
CCOC(CCNC(=O)c1cn(CCOC)c(=O)c2c1c1ccccc1n2C)OCC | -3 | 0 | 8 | -8 | -7 | nt
CCN(C(=O)COC(=O)COc1ccc2c(c1)CCC2)c1c(N)n(Cc2ccccc2)c(=O)[nH]c1=O | -4 | -3 | -21 | 21 | 24* | -1
NC(=O)CC(NC(=O)Cc1cccc2ccccc12)c1ccc(NCc2ccccc2)c([N+](=O)[O-])c1 (stereo not drawn) | -6 | 1 | 7 | -7 | 47* | 2
Cc1ccc(NS(=O)(=O)c2cccc(C(=O)NCC3CCCO3)c2)cc1 (stereo not drawn) | -4 | -3 | 8 | -8 | 1 | nt
O=C(NNC(=O)c1ccc(Br)s1)c1cccc(S(=O)(=O)N2CCCC2)c1 | 11 | 0 | -13 | 13 | 3 | nt
N#Cc1ccc(CN2CCN(C(=O)c3cc(C4CC4)nn3-c3ccccc3)CC2)cc1 | -4 | 0 | -43 | 43 | -21 | nt
COCCn1c(=S)[nH]c2cc(C(=O)N3CCc4ccccc43)ccc2c1=O | -4 | -2 | -6 | 6 | -11 | nt
COc1ccc(CNC(=O)Cc2csc(Nc3nc(=S)[nH]c4ccccc34)n2)cc1 | nt | -1 | -5 | 5 | 35* | 7
C[C@H]1CN([C@@H](C)CO)C(=O)c2cc(NC(=O)Nc3cccc4ccccc34)ccc2O[C@@H]1CN(C)Cc1ccc(-c2ccccc2)cc1 | 0 | 1 | 12 | -12 | 38* | 1
O=C(N/N=C/c1c(O)ccc2ccccc12)c1ccc[n+](CCO)c1 | 0 | -3 | -37 | 37 | 1 | nt
CC1CN(C(=O)c2cccc(S(=O)(=O)Nc3ccccc3Cl)c2)CC(C)O1 (stereo not drawn) | -3 | 0 | 21 | -21 | -3 | nt
CC(C)(C)c1ccc(-n2ncc3c2CCCC3NC(=O)C2=NNC(=O)CC2)cc1 (stereo not drawn) | -5 | -1 | 4 | -4 | -5 | nt
SMILES | CAL PDZ FP-1 | CAL PDZ FP-2 | SR-BI uptake up | SR-BI DiI inh | dFosB act-1 | dFosB act-2
O=Cc1cn(-c2ccccc2)nc1-c1cc2cc(O)ccc2oc1=O | nt | -2 | -13 | 13 | 25* | 3
COc1ccc(/C=N/Nc2nc(Nc3ccccc3)nc(N3CCCC3)n2)cc1[N+](=O)[O-] | 20 | 0 | -70 | ? | 62* | ?
CCCCn1c(SCC(=O)NCc2ccco2)nc2ccccc2c1=O | 1 | -3 | -10 | 10 | 18* | 5
COc1ccc(CNC(=O)Cn2nc(C)n3cccc3c2=O)cc1 | -4 | -1 | -1 | 1 | 0 | nt
CCOC(=O)c1sc(NC(=O)CN2C(=O)c3cccc4cccc(c34)C2=O)nc1C | -4 | -3 | -2 | 2 | 47* | -6
O=C1c2cccc3cccc(c23)C(=O)N1CCCN1CCN(c2ccc(F)cc2)CC1 | 4 | -2 | nt | nt | 46* | 0
CCNC(=O)c1c(NC(=O)C2COc3ccccc3O2)sc2c1CCCC2 (stereo not drawn) | -4 | 0 | -28 | 28 | 27* | -2
CN(C)C=Nc1ncc2c3ccccc3n(CCN(C)C)c2c1C#N | -1 | -1 | 11 | -11 | 33* | -3
Cc1ccc(OCC(=O)NNC(=O)Nc2ccc(Cl)cc2)c(Br)c1 | -1 | 0 | 23 | -23 | 23* | 1
Cc1nn2c(COc3ccc(NC(=O)c4ccccc4Cl)cc3)nnc2c2ccccc12 | -4 | -7 | -9 | 9 | 26* | -3
O=C(CN1CCOCC1)NNC(=O)c1ccc(Cl)cc1 | 11 | 0 | -3 | 3 | 1 | nt
O=S(=O)(c1cnc[nH]1)N1CCc2ccccc21 | -1 | 1 | 18 | -18 | 20* | 2
CCOC(=O)c1[nH]c(C)c(C(=O)OCC(=O)N2CCc3ccccc32)c1C | nt | -1 | -24 | 24 | 3 | nt
CCOC(=O)c1c(NC(=O)Cn2nc(C(=O)O)c3ccccc3c2=O)sc2c1CCC(C)C2 (stereo not drawn) | -2 | 0 | -30 | 30 | -8 | nt
C[C@@]12C(=O)Nc3ccc(Br)cc3C(=O)N1[C@H]1c3cc(Br)ccc3OC[C@@H]1[C@@H]2c1ccccc1 | -1 | -2 | -4 | 4 | 38* | -7
O=C(COc1ncnc2ccc(Br)cc12)NCc1ccco1 | 9 | -1 | 30 | -30 | 22* | -7
Cc1nn(-c2ccccc2)c2nc(C(F)F)cc(C(F)F)c12 | 0 | 0 | -31 | 31 | -2 | nt
COc1ccc(N2CCN(C(=O)C3CCN(S(=O)(=O)c4ccc5c(c4)oc(=O)n5C)CC3)CC2)cc1 | -2 | -2 | -11 | 11 | -9 | nt
